Assay results as given in ChEMBL document CHEMBL4613293, “Pyridobenzothiazolones Exert Potent Anti-Dengue Activity by Hampering Multiple Functions of NS5 Polymerase” (ACS Med Chem Lett, 2020).
The source made the active and inactive calls. No cut-off for these calls is given here.

Key:
Zika virus = assay: Antiviral activity against Zika virus H/PF/2013 infected in human HuH7 cells assessed as reduction in virus replication incubated for 24 hrs by plaque reduction assay; format: functional, organism-based; details: H/PF/2013, Huh-7, 24 h
Summary of the method: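 ZIKV H/PF/2013 in HuH7 cells, treated 24 h. Titres read by plaque assay. EC50 is the concentration giving 50% inhibition of replication, reported as average ± SD of two independent experiments.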

dengue virus type 2 [1] = assay: Inhibition of Dengue virus NS5 RNA-dependent RNA polymerase assessed as reduction in elongation activity at 30 uM incubated for 1 hr relative to control
Summary of the method: (§1)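 Purified recombinant full-length DENV2 NS5 polymerase was tested in two formats: primer-independent (de novo initiation) and primer-dependent (elongation). Compound at a single 30 μM; % inhibition reported.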

[2] = Selectivity index, ratio of CC50 for human HuH7 cells to EC50 for Dengue virus 2 EDEN 3295 infected in human HuH7 cells; format: toxicity, cell-based; details: read-out: Ratio CC50/EC50
Summary of the method: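 Selectivity index is CC50 (CellTiter-Glo, HuH7) divided by EC50 (plaque assay, DENV2 EDEN 3295, 48 h, HuH7).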

[3] = Cytotoxicity against human HuH7 cells assessed as reduction in cell viability incubated for 48 hrs by CellTiter Glo Luminescent assay; format: cell-based, Huh-7
Summary of the method: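 HuH7 viability was read by CellTiter-Glo luminescence in parallel with the infection dose–response. CC50 is the concentration reducing viability by 50%.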

[4] = Selectivity index, ratio of CC50 for human HuH7 cells to EC50 for Zika virus H/PF/2013 infected in human HuH7 cells; format: toxicity, cell-based; details: read-out: Ratio CC50/EC50
Summary of the method: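 Selectivity index is CC50 (CellTiter-Glo, HuH7) divided by EC50 (plaque assay, ZIKV H/PF/2013, 24 h, HuH7).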

dengue virus type 2 [5] = assay: Inhibition of Dengue virus 2 NS5 assessed as reduction in NS5-3' UTR RNA at 25 uM incubated for 1 hr followed by 3' UTR RNA addition and measured after 20 mins by REMSA
Summary of the method: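 RNA electrophoretic mobility shift with DENV NS5 at 1.28 μM and RNA at 0.16 μM (RNA/NS5 1:8), compound at 25 μM, 37 °C. Order of addition: compound, then NS5, then RNA. Band shift from complex formation scored on gel.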

dengue virus type 2 [6] = assay: Antiviral activity against Dengue virus 2 EDEN 3295 infected in human HuH7 cells assessed as reduction in virus replication incubated for 48 hrs by plaque reduction assay; format: functional, organism-based; details: EDEN 3295, Huh-7, 48 h
Summary of the method: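 DENV2 EDEN 3295 in human hepatoma HuH7 cells, treated 48 h. Infectious virus quantified by plaque assay. Dose–response from 0.01 to 100 μM after an initial 10 μM screen. EC50 is the concentration giving 50% inhibition of replication, reported as average ± SD of two independent experiments.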

dengue virus type 2 [7] = assay: Inhibition of Dengue virus NS5 RNA-dependent RNA polymerase assessed as reduction in de novo initiation activity at 30 uM incubated for 1 hr relative to control; summary of the method: as §1
dengue virus type 3 = assay: Antiviral activity against Dengue virus 3 infected in human HuH7 cells assessed as reduction in virus replication incubated for 48 hrs by plaque reduction assay; format: functional, organism-based; details: Huh-7, 48 h
[8] = Inhibition of Dengue virus full length NS2b-NS3/NS5 interaction incubated for 1 hr by ELISA
Summary of the method: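 Competitive ELISA measuring DENV NS3–NS5 binding across compound concentrations. IC50 reported as average ± SD from one experiment in duplicate.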

dengue virus type 1 = assay: Antiviral activity against Dengue virus 1 infected in human HuH7 cells assessed as reduction in virus replication incubated for 48 hrs by plaque reduction assay; format: functional, organism-based; details: Huh-7, 48 h
dengue virus type 4 = assay: Antiviral activity against Dengue virus 4 infected in human HuH7 cells assessed as reduction in virus replication incubated for 48 hrs by plaque reduction assay; format: functional, organism-based; details: Huh-7, 48 h
[9] = Inhibition of Dengue virus NS5 RNA-dependent RNA polymerase assessed as reduction in elongation activity incubated for 1 hr; parameters: species or system dengue virus type 2
Summary of the method: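 Elongation (primer-dependent) activity of purified recombinant full-length DENV2 NS5 was measured over a concentration series with fluorescence read-out. Compound-only wells corrected for autofluorescence. IC50 is 50% inhibition of elongation, average ± SD from one experiment in duplicate.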

dengue virus type 2 [10] = assay: Antiviral activity against Dengue virus 2 EDEN 3295 clone 4_R infected in human HuH7 cells assessed as reduction in viral titer at 10 uM over 10 passage incubated for 72 hrs by resistance development assay relative to control; format: functional; details: EDEN 3295, Huh-7, 72 h
Summary of the method: (§2)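 Resistance selection: DENV2-infected HuH7 cells were passaged under rising compound concentrations, 72 h per passage, up to P10. P10 viruses (parental or resistant clone) were expanded in C6/36 insect cells. Susceptibility was then tested in HuH7 at a single 10 μM dose, read as viral titer reduction versus control. Two independent experiments in duplicate; average ± SD.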

dengue virus type 2 [11] = assay: Antiviral activity against Dengue virus 2 EDEN 3295 clone 4_R infected in human HuH7 cells assessed as reduction in viral titer over 10 passages incubated for 72 hrs by resistance development assay; format: functional, organism-based; details: EDEN 3295, Huh-7, 72 h
Summary of the method: (§3)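 Virus came from HuH7 serial passage under increasing compound concentrations (72 h each, to P10) and was expanded in C6/36 cells. P10 parental DENV2 or resistant-clone virus was then tested dose-dependently in HuH7 cells with 48 h compound treatment, measuring viral inhibition. Single experiment with duplicates.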

dengue virus type 2 [12] = assay: Antiviral activity against Dengue virus 2 EDEN 3295 infected in human HuH7 cells assessed as reduction in viral titer at 10 uM over 10 passage incubated for 72 hrs by resistance development assay relative to control; format: functional; details: EDEN 3295, Huh-7, 72 h; summary of the method: as §2
dengue virus type 2 [13] = assay: Antiviral activity against Dengue virus 2 EDEN 3295 infected in human HuH7 cells assessed as reduction in viral titer over 10 passages incubated for 72 hrs by resistance development assay; format: functional, organism-based; details: EDEN 3295, Huh-7, 72 h; summary of the method: as §3

| SMILES | EC50 (Zika virus) [µM] | inhibition (dengue virus type 2 [1]) [%] | inhibition (dengue virus type 2 [5]) | EC50 (dengue virus type 2 [6]) [µM] | inhibition (dengue virus type 2 [7]) [%] | EC50 (dengue virus type 3) [µM] | IC50 [8] [µM] | EC50 (dengue virus type 1) [µM] | EC50 (dengue virus type 4) [µM] | IC50 [9] [µM] | selectivity ratio [2] | CC50 at 48 h [3] [µM] | selectivity ratio [4] | inhibition at 10 µM (dengue virus type 2 [10]) [%] | EC50 (dengue virus type 2 [11]) [µM] | inhibition at 10 µM (dengue virus type 2 [12]) [%] | EC50 (dengue virus type 2 [13]) [µM] |
| --- | --- | --- | --- | --- | --- | --- | --- | --- | --- | --- | --- | --- | --- | --- | --- | --- | --- |
| Cn1cc(C(=O)N[C@@H](Cc2ccc(O)cc2)C(=O)O)cc(-c2ccccc2)c1=O |  | 70.2 |  |  | 35.6 |  |  |  |  |  |  |  |  |  |  |  |  |
| C#C[C@@]1(O)[C@H](O)[C@@H](CO)O[C@H]1n1ccc2c(N)ncnc21 | 0.2 |  |  | 1 |  |  |  |  |  |  | 100 | 100 | > 100 |  |  |  |  |
| O=C(N[C@@H](Cc1ccc(O)cc1)C(=O)O)c1cc(-c2ccccc2)c(=O)n(-c2cccc(OC3CCCCC3)c2)c1 |  | 72.1 |  |  | 36.4 |  |  |  |  | 81.3 |  |  |  |  |  |  |  |
| O=C(N[C@@H](Cc1ccc(O)cc1)C(=O)O)c1cc(-c2ccccc2)c(=O)n2c1sc1ccc(OC3CCCCCC3)cc12 | 1.6 | 92.1 |  | 3.7 | 30.5 |  | 33.8 |  |  | 9.62 | 30 | 100 | > 50 |  |  |  |  |
| O=C(O)CCNC(=O)c1cc(-c2ccccc2)c(=O)n2c1sc1ccc(OC3CCCCC3)cc12 | 1 | 77.6 | Active | 3.5 |  | 7.8 | 23.7 | 7 | 6.9 | 37.8 | > 30 | > 100 | > 100 | 20 | 11.4 | 80 | 5.3 |

The next lines start with results.

| EC50 (Zika virus) [µM] | inhibition (dengue virus type 2 [1]) [%] | inhibition (dengue virus type 2 [5]) | EC50 (dengue virus type 2 [6]) [µM] | inhibition (dengue virus type 2 [7]) [%] | EC50 (dengue virus type 3) [µM] | IC50 [8] [µM] | EC50 (dengue virus type 1) [µM] | EC50 (dengue virus type 4) [µM] | IC50 [9] [µM] | SMILES | selectivity ratio [2] | CC50 at 48 h [3] [µM] | selectivity ratio [4] | inhibition at 10 µM (dengue virus type 2 [10]) [%] | EC50 (dengue virus type 2 [11]) [µM] | inhibition at 10 µM (dengue virus type 2 [12]) [%] | EC50 (dengue virus type 2 [13]) [µM] |
| --- | --- | --- | --- | --- | --- | --- | --- | --- | --- | --- | --- | --- | --- | --- | --- | --- | --- |
| 1 | 44.8 | inactive | 1.8 |  |  |  |  |  |  | O=C(NCc1ccc(O)cc1)c1cc(-c2ccccc2)c(=O)n2c1sc1ccc(OC3CCCCC3)cc12 | > 50 | > 100 | > 100 |  |  |  |  |
| 0.8 | 94.1 |  | 2.9 | 12.6 | 4.3 | 18.1 | 3.2 | 5.9 | 14.5 | O=C(N[C@@H](Cc1cccc(O)c1)C(=O)O)c1cc(-c2ccccc2)c(=O)n2c1sc1ccc(OC3CCCCC3)cc12 | > 30 | > 100 | > 100 |  |  |  |  |
|  | 31.2 |  |  |  |  |  |  |  |  | O=C(NCc1ccccc1)c1cc(-c2ccccc2)c(=O)n2c1sc1ccc(OC3CCCCC3)cc12 |  |  |  |  |  |  |  |
| 1.8 | 63.3 |  | 1.9 | 10 |  |  |  |  |  | O=C(NCCO)c1cc(-c2ccccc2)c(=O)n2c1sc1ccc(OC3CCCCC3)cc12 | 43 | 86.3 | 43 |  |  |  |  |
|  | 97.5 |  |  | 44.8 |  |  |  |  | 19.8 | O=C(N[C@@H](CO)C(=O)O)c1cc(-c2ccccc2)c(=O)n2c1sc1ccc(OC3CCCCC3)cc12 |  |  |  |  |  |  |  |
| 0.4 | 93 |  | 2.1 | 40.7 | 2.8 | 42.4 | 2.8 | 1.7 | 9.16 | O=C(N[C@@H](Cc1ccc(O)cc1)C(=O)O)c1cc(-c2ccccc2)c(=O)n2c1sc1ccc(OC3CCCCC3)cc12 | > 50 | > 100 | > 100 |  |  |  |  |
|  | 6.3 | inactive |  |  |  |  |  |  |  | O=c1c(-c2ccccc2)ccc2sc3ccc(OC4CCCCC4)cc3n12 |  |  |  |  |  |  |  |
